SIRT5 block – sirtuin-5 (human) deacylase inhibition. hit rate 1.1% among 330,000. inhibition, % at 15 µM. Q9NXA8. AID 652115. Purified SirT5, succinyl-peptide AMC, trypsin-coupled fluorescence; in the data active = inhibition above about 15%
Target sequence (Q9NXA8 whole entry, looked up): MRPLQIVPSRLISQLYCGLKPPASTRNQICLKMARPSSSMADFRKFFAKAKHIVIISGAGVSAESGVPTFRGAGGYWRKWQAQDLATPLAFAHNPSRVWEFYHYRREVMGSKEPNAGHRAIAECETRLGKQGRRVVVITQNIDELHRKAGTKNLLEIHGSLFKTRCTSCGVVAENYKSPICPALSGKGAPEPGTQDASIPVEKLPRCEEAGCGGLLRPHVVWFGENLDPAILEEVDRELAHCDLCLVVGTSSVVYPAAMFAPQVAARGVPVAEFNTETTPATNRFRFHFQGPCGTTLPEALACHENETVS
Cneo AK release – Cryptococcus neoformans lysis via adenylate kinase release; C. neoformans lysis, adenylate kinase release luminescence, 4 h; normalised: neutral wells 0, clomiphene wells 100; lysis activity, % at 15 µM; hit rate 0.2% among 360,000; AID 651654;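 active = mean lysis activity across replicates of at least 80%, whatever share of replicates individually reach that level; inactive = mean lysis activity below 80%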
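Schedule: static 4 h at 37 °C with compound, 1 h detection; system: C. neoformans cells; benchmarks: Clomiphene as positive control; buffer or medium: fresh YPD medium; measure: luminescence rise reflecting yeast cell lysis; measured by: luminescent adenylate kinase detection reagent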
C2C12 statin – suppressors of simvastatin-induced myotoxicity in C2C12 myotubes. ATP luminescence, 48 h; scaled: DMSO 0, geranylgeraniol control 100. rescue of ATP level, % at 7.49 µM. hit rate 0.78% among 330,000;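 active = mean ATP rescue above about 67%, or every replicate alone reaching that limit, limit read from the data, passing the limit was not always enough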;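 note: myotubes were challenged with 10 µM simvastatin during compound exposure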
PGC1a acetyl inh – PGC1a acetylation modulation, inhibitor mode; U2OS PGC1a acetylation, AlphaScreen anti-acetyl-lysine; with virally co-expressed GCN5 acetyltransferase; inhibition, % at 15.6 µM; hit rate 0.17% among 350,000; AID 651687;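 active = every replicate shows inhibition of at least 40%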
S100A4 inh HTS – blocks human S100A4 binding to myosin IIA peptide; S100A4/TAMRA-MyoIIA peptide fluorescence polarization; inhibition, % at 10.7 µM; hit rate 0.14% among 360,000;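 active = mean inhibition of at least 70% across replicates, with every replicate also reaching that level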
Target sequence (P26447 whole entry, looked up): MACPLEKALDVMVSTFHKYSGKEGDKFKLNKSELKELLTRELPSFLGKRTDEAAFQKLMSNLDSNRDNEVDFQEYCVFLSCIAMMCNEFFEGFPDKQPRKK
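Material: S100A4 monomer protein | Medium: HEPES pH 7.2 with CaCl2, KCl, NaCl, DTT, Triton | Reagent: Labelled myosin peptide probe, 5 nM | Doses: One dose per compound | Times: 5 min incubation before reading | Benchmarks: Neutral control DMSO, positive control TFP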
Ecoli rRNA inh – inhibits bacterial ribosomal RNA function over humanized ribosomes; E. coli WT GFP vs humanized-ribosome RFP mutants, fluorescence, 24 h; active compounds read low; DMSO median 0, no signal -100; GFP signal change (wild-type ribosome), % (no concentration beside the values); hit rate 1.6% among 350,000; AID 720706;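 active = significant combined selectivity score with lowered wild-type GFP, culture density cut under 30%, mutant RFP and density less affected; inactive = any of these conditions unmet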
Of the large screens only hits and unclear results are named; the others gave an inactive call; ! = not active in a repeat. Most compounds without a hit are left out; they make up all but 3% or so of the library.

CC(=O)Oc1cc2oc(=O)cc(C)c2cc1Cl	Ecoli rRNA inh -26 (no result: PGC1a acetyl inh)
COc1ccc(C2=Nn3c(nnc3-c3ccccc3OC)SC2)cc1OCC1CC1	Ecoli rRNA inh -27 (no result: SIRT5 block)
C[C@H](CO)N1C[C@H](C)[C@@H](CN(C)Cc2cncnc2)Oc2ncc(-c3cccc(C#N)c3)cc2C1=O	none
Cc1cc(Sc2nnc(N)s2)c2ccccc2n1	none (no result: Cneo AK release)
Cc1ccc(S(=O)(=O)Nc2ccc3c(c2)C(=O)N([C@@H](C)CO)C[C@H](C)[C@H](CN(C)C(=O)Nc2cccc4ccccc24)OCCCC[C@@H](C)O3)cc1	none (no result: C2C12 statin)
CCC(=O)N1[C@H](CO)[C@H](c2ccc(-c3ccc(F)cc3)cc2)[C@@H]1CNC(C)=O	Cneo AK release 82 (no result: SIRT5 block, S100A4 inh HTS)
CCN1[C@@H]2c3ccc(-c4cccc(F)c4)c(=O)n3C[C@@H]2[C@@H](CO)[C@@H]1C(=O)N[C@H](C)c1ccccc1	SIRT5 block 26.6 (no result: PGC1a acetyl inh)
C[C@@H]1CCCCO[C@H](CN(C)CC2CCCCC2)[C@@H](C)CN([C@H](C)CO)C(=O)c2cc(NC(=O)CCCCCC(=O)Nc3ccccc3N)ccc2O1	none (no result: SIRT5 block, Cneo AK release, C2C12 statin, PGC1a acetyl inh, S100A4 inh HTS)
Cc1csc(NC(=O)CSc2sc3c(O)cc(=O)[nH]c3c2C#N)n1	SIRT5 block 42 (no result: PGC1a acetyl inh)
S=C(NCc1ccccc1)Nc1cccc2cnccc12	none (no result: PGC1a acetyl inh)
Cc1ccsc1C(=O)OCC(=O)N(Cc1ccccc1)C(C)C	Ecoli rRNA inh -30
O=C(NCCc1ccccc1)c1[nH]c(C(F)(F)F)nc1-c1ccccc1	none
CO[C@H]1CN(C)C(=O)c2ccc(NC(=O)C3CCOCC3)cc2OC[C@H](C)N(Cc2cccnc2)C[C@H]1C	none (no result: SIRT5 block)
O=C(NC1CCN(Cc2ccccc2)CC1)c1ccc2c(c1)[nH]c(=O)n2Cc1ccc(F)cc1	Ecoli rRNA inh -31.5 (no result: Cneo AK release, C2C12 statin)
COCC#Cc1ccc2c(c1)O[C@@H](CN(C)S(=O)(=O)c1cccc(F)c1)[C@H](C)CN([C@@H](C)CO)S2(=O)=O	none
O=C(C[C@@H]1CC[C@H]2[C@@H](COC[C@H](O)CN2CCC(F)(F)F)O1)N1CCC(Cc2ccccc2)CC1	SIRT5 block 17.0
CCCCOC(=O)Cn1c(=O)c2c(nc3n2CCCCN3c2ccc(C)cc2)n(C)c1=O	C2C12 statin 103 (no result: SIRT5 block, S100A4 inh HTS, Ecoli rRNA inh)
Cc1ccc(Cn2nnc3c(=O)n(CC(=O)OCc4ccccc4)cnc32)cc1	none
NC(N)=N/N=C/c1c(Cl)cccc1Cl	none (no result: Ecoli rRNA inh)
COc1ccc2c3c([nH]c2c1)[C@@H](CO)N(C(=O)c1cnccn1)CC31CCN(C(=O)c2cnccn2)CC1	none (no result: Cneo AK release, C2C12 statin)
Cc1nn(C)c(C(=O)Nc2ccn(C34CC5CC(CC(C5)C3)C4)n2)c1[N+](=O)[O-]	Ecoli rRNA inh -32 (no result: Cneo AK release, C2C12 statin, PGC1a acetyl inh)
O=C(C[C@@H]1CC[C@H]2[C@@H](COC[C@@H](O)CN2S(=O)(=O)c2ccc(Cl)cc2)O1)N[C@H]1CCN(Cc2ccccc2)C1	none
O=C(/C=C/c1ccccc1)Nc1scc(-c2ccccc2)c1C(=O)O	none (no result: Cneo AK release, C2C12 statin)
COc1cccc(Nc2c(F)c(F)c(F)c(F)c2C(=O)O)c1	none (no result: SIRT5 block, C2C12 statin, S100A4 inh HTS, Ecoli rRNA inh)
O=C1NCCC12C(=O)Nc1ccccc12 (centres undefined)	none (no result: SIRT5 block, Ecoli rRNA inh)
NS(=O)(=O)c1ccc(CCNc2ccn3nc(-c4ccccc4)cc3n2)cc1	none (no result: PGC1a acetyl inh)
CCc1nnc(NC(=O)CSc2sc3c(O)cc(=O)[nH]c3c2C#N)s1	SIRT5 block 29 (no result: PGC1a acetyl inh)
O=C(CSc1nc2[nH]c(=O)cc(O)c2s1)Nc1nncs1	none
C[C@H](CO)N1C[C@H](C)[C@H](CN(C)S(=O)(=O)c2ccc(Cl)cc2)OCc2ccccc2-c2c(n(C)c3ccccc23)C1=O	SIRT5 block 22!
N=C1/C(=C/c2ccc(-c3cccc(C(=O)O)c3)o2)C(=O)N=C2SC(CC(=O)N3CCOCC3)=NN12	SIRT5 block 22
COc1ccc(S(=O)(=O)N(CC(C)C)CC(C)C)c2cccnc12	C2C12 statin 154
COc1ccccc1NC(=O)N1CC(=O)N2[C@H](CO)[C@@H](c3ccc(-c4cccc(C)c4)cc3)[C@@H]2C1	none (no result: Cneo AK release, C2C12 statin)
CCCCOc1ccc(C(=O)Nc2ccc(CN3CCOCC3)cc2)cc1	SIRT5 block 29
COc1ccc(CCN=C(N)NS(=O)(=O)c2ccc(F)cc2)cc1	none (no result: Cneo AK release, C2C12 statin, PGC1a acetyl inh)
O=C(C1CC1)N1CC(=O)N2[C@@H](CO)[C@@H](c3ccc(C#CCc4ccccc4)cc3)[C@@H]2C1	none (no result: Cneo AK release, C2C12 statin)
Nc1ccccc1SC(CC(=O)c1ccccc1)c1ccc([N+](=O)[O-])cc1 (centres undefined)	Ecoli rRNA inh -20
Cc1ccc(C)c(Nc2cc(C(=O)NCc3cccnc3)c3ccccc3n2)c1	Ecoli rRNA inh -26
CN(C)C(=O)c1ccc(-c2ccc([C@@H]3[C@@H](CO)N4CCCCN(CC5CC5)C[C@@H]34)cc2)cc1	S100A4 inh HTS 109
CCCN(CC(=O)Nc1ccccc1C)C(=O)c1cccc(S(=O)(=O)N2CCc3ccccc3C2)c1	Ecoli rRNA inh -21.4
Cc1ccc2cc(/C=C(\C#N)C(N)=O)c(N3CCCCC3)nc2c1	none (no result: Cneo AK release, C2C12 statin, PGC1a acetyl inh)
O=C(C1CCCC1)N1CC[C@@H]2[C@@H](CO)Nc3ccc(Br)cc3[C@@H]21	none (no result: Cneo AK release, C2C12 statin)
CC1=C(C(=O)OC2CCCC2)C(c2ccc(C)o2)C2=C(CC(c3cccs3)CC2=O)N1 (centres undefined)	C2C12 statin 101.6 (no result: SIRT5 block, S100A4 inh HTS, Ecoli rRNA inh)
N#C/C(=C\c1ccc(OC(F)F)cc1)C(=O)N1CCCCC1	none (no result: C2C12 statin)
Cc1cc(CNC(=O)COc2cc(F)ccc2[N+](=O)[O-])c2ccccc2n1	none
CCCC#Cc1ccc([C@H]2[C@H](CO)N3C(=O)CN(C(=O)Cc4cccnc4)C[C@@H]23)cc1	none (no result: Cneo AK release, C2C12 statin)
C[C@H]1CCCCO[C@H](CN(C)S(=O)(=O)c2ccc(Cl)cc2)[C@@H](C)CN([C@@H](C)CO)C(=O)c2cc(NS(=O)(=O)c3ccc(F)cc3)ccc2O1	SIRT5 block 23
CCCNC(=O)N1CC2(CN(C(=O)C3CCOCC3)C2)c2c([nH]c3cc(OC)ccc23)[C@@H]1CO	none (no result: Cneo AK release, C2C12 statin)
C[C@H](O)C#Cc1ccc2c(c1)O[C@@H](CN(C)Cc1ccc(-c3ccccc3)cc1)[C@@H](C)CN([C@@H](C)CO)S2(=O)=O	SIRT5 block 30.2
CN(Cc1ccccc1)C(=O)c1nc2ccccn2c1CN1CCC(N2CCOCC2)CC1	SIRT5 block 15.0 (no result: C2C12 statin)
CN1C(=O)c2cc(NS(=O)(=O)c3cccc(F)c3)ccc2OC[C@H]2O[C@H](CC(=O)O)CC[C@H]21	Cneo AK release 96.5
N#C/C(=C\c1ccc(OCc2ccc(Cl)cc2)cc1)C(=O)Nc1cccc(C(=O)O)c1	Ecoli rRNA inh -27 (no result: C2C12 statin)

High-throughput results as filed in PubChem.
